Assay results from ChEMBL document CHEMBL1156357, “Catalytic inhibition of topoisomerase IIalpha by demethylzeylasterone, a 6-oxophenolic triterpenoid from Kokoona zeylanica” (J Nat Prod, 2001).
Calls of active or inactive are those of the source. The calls are words filed in the database; no cut-off is given here.

Columns and labels:
[1] = target: T1, DNA topoisomerase 2-alpha (Homo sapiens, UniProt P11388); experiment: Inhibition of human topoisomerase 2 p170alpha assessed as relaxation of lambda ZAPII plasmid Bluescript KS+ DNA at 100 uM by SDS electrophoresis
T1 sequence (P11388 whole entry): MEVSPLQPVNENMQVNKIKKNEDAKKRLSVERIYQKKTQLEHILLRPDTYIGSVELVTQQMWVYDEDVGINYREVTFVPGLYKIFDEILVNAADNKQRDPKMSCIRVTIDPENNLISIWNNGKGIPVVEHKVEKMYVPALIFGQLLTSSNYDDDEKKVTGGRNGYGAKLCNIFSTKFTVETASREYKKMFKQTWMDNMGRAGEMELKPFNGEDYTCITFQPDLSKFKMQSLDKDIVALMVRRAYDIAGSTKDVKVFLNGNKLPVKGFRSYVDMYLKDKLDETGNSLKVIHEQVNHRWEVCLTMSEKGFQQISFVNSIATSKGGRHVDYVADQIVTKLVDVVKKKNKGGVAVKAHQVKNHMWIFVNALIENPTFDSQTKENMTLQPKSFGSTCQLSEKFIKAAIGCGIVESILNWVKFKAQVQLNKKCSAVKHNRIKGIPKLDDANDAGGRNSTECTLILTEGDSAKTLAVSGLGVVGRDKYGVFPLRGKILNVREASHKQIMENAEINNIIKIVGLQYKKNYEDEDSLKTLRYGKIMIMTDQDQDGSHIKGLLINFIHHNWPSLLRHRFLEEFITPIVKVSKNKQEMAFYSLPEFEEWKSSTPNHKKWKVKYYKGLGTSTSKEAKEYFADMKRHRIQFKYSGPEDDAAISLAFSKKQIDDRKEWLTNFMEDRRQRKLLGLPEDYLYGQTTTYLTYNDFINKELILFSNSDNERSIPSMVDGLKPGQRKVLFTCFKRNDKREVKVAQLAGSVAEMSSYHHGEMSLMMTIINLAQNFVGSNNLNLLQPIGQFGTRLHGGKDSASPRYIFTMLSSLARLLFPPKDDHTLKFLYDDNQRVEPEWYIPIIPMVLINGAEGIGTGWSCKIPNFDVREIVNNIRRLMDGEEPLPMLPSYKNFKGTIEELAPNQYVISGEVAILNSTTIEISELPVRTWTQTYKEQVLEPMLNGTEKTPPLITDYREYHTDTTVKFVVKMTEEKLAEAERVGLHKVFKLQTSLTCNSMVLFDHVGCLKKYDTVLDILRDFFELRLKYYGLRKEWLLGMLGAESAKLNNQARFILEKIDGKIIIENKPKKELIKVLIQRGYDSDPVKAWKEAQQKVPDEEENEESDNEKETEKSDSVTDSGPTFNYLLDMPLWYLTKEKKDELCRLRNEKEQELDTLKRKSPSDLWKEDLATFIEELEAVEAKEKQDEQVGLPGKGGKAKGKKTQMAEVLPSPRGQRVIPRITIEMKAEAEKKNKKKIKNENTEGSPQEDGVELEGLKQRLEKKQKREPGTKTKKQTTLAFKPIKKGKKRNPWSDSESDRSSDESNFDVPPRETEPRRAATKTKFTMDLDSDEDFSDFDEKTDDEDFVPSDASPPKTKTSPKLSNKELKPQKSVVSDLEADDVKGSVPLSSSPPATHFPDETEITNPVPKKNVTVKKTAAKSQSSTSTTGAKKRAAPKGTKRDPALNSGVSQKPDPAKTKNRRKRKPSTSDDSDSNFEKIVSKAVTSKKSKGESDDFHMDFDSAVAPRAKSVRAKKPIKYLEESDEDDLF
How it was run: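 Compound at 100 µM in 0.5% Cremophor EL, 30 min at 37 °C. Stopped with 1% SDS, then proteinase K 50 µg/mL and chloroform-isoamyl alcohol extraction. Run on 1% TAE agarose with ethidium bromide 0.5 µg/mL post-stain. Etoposide 100 µM as control.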

Saccharomyces cerevisiae [2] = experiment: DNA damaging activity against topoisomerase 2-deficient rad52Y mutant yeast at 200 ug/mL by agar well diffusion assay; assay type: functional, organism-based
How it was run: (§1)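 Yeast strains (rad52Y; RAD+ wild type) were seeded separately on 1% nutrient agar plates. Samples at 200 µg/mL in 1:1 DMSO-MeOH were placed in wells cut by removing 7 mm plugs. Activity was the width (mm) of the zone around the well with no visible yeast growth. Camptothecin and streptonigrin at 5 µg/mL served as controls.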

Saccharomyces cerevisiae [3] = experiment: DNA damaging activity against wild type DNA repairing RAD gene expressing yeast at 200 ug/mL by agar well diffusion assay; assay type: functional, organism-based; how it was run: as §1
Saccharomyces cerevisiae [4] = experiment: DNA damaging activity against topoisomerase 2-deficient RS321N mutant yeast assessed as drug level required to produce 12 mm zone of inhibition by agar well diffusion assay; assay type: functional
How it was run: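 S. cerevisiae RS321N seeded on 1% nutrient agar. Samples in 1:1 DMSO-MeOH went into 7 mm wells. The read-out was the zone (mm) of no visible growth. Several concentrations were tested, and the dose giving a 12 mm zone (IC12) was calculated by regression.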

[5] = target: T1, DNA topoisomerase 2-alpha; experiment: Inhibition of human topoisomerase 2 p170alpha assessed as relaxation of lambda ZAPII plasmid Bluescript KS+ DNA by SDS electrophoresis
How it was run: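 Supercoiled pBlueScript KS(+) (about 200 ng) relaxed by 4 units human topo II (p170) in Tris-HCl pH 8.0 buffer with 120 mM KCl, 10 mM MgCl2, 0.5 mM ATP and DTT. Compound in 0.5% Cremophor EL, dilution series in triplicate, 30 min at 37 °C. SDS/proteinase K stop, then 1% TAE agarose gel with ethidium bromide staining. IC50 from the dilution series.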

Nucleic Acid = experiment: Displacement of methyl green dye from DNA by spectrophotometry; assay type: nucleic-acid assay
How it was run: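 Daunomycin (50 µg/mL) was the positive control. Methyl green absorbance was read on a plate reader.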

[6] = target: T1, DNA topoisomerase 2-alpha; experiment: Inhibition of human topoisomerase 2 p170alpha assessed as movement supercoiled lambda ZAPII plasmid Bluescript KS+ DNA at 100 uM after 60 mins by electrophoretic mobility shift assay
How it was run: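 Mobility shift with pBlueScript KS(+) and 6 units human topo II (p170) in ATP-free buffer. Buffer, running buffer and gel were all at pH 6.4. Compound at 100 µM, with etoposide 50 µM as control. No SDS/proteinase K stop; samples loaded directly onto a TAE gel containing 1.0 µg/mL ethidium bromide.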

MCF7 = experiment: Cytotoxicity against human MCF7 cells after 48 hrs by MTT assay; assay type: functional, cell-based; settings: MCF7, 48 h
How it was run: (§2)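 Cells kept in RPMI with 10% FBS at 37 °C, 5% CO2. Log-phase cells were treated in triplicate with 0-10 µM compound for 48 h at 37 °C in humidified 5% CO2. Viability was read by MTT absorbance on a plate reader.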

SF-268 = experiment: Cytotoxicity against human SF268 cells after 48 hrs by MTT assay at up to 10 uM; assay type: functional, cell-based; how it was run: as §2
NCI-H460 = experiment: Cytotoxicity against human NCI-H460 cells after 48 hrs by MTT assay at up to 10 uM; assay type: functional, cell-based; how it was run: as §2
Saccharomyces cerevisiae [7] = experiment: DNA damaging activity against topoisomerase 2-deficient rad52Y mutant yeast assessed as drug level required to produce 12 mm zone of inhibition by agar well diffusion assay; assay type: functional
How it was run: (§3)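 Saccharomyces cerevisiae strains (RS321N, rad52Y, RAD+) were seeded separately onto 1% nutrient agar. Samples at 200 µg/mL in 1:1 DMSO-MeOH went into 7 mm wells, and the clear growth-free zone was measured in mm. For actives, several concentrations were tested, and the dose giving a 12 mm zone (IC12) came from regression. Camptothecin and streptonigrin at 5 µg/mL served as controls.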

Saccharomyces cerevisiae [8] = experiment: DNA damaging activity against wild type DNA repairing RAD gene expressing yeast assessed as drug level required to produce 12 mm zone of inhibition by agar well diffusion assay; assay type: functional; how it was run: as §3

SMILES	Activity [1]	Activity (Saccharomyces cerevisiae [2])	Activity (Saccharomyces cerevisiae [3])	IC12 (concentration giving a 12 mm inhibition zone) (Saccharomyces cerevisiae [4]) [µg/mL]	other results
COC(=O)[C@]1(C)CC[C@]2(C)CC[C@]3(C)C4=CC(=O)c5c(cc(O)c(O)c5C=O)[C@]4(C)CC[C@@]3(C)[C@@H]2C1	inactive				
CC1=C(O)C(=O)C=C2C1=CC=C1[C@@]2(C)CC[C@@]2(C)[C@@H]3C[C@](C)(O)C(=O)C[C@]3(C)CC[C@]12C [20ALPHA-HYDROXYTINGENONE]		inactive	inactive	185	
CC1=C2C3=CC=C4C(=CC(=O)C(O)=C4C)[C@]3(C)CC[C@@]2(C)[C@@H]2C[C@@H](C)[C@@H](O)C(=O)C2C1 (stereo not given in full) [BALAENONOL]		inactive	inactive	220	
COc1cc([C@@H]2c3cc4c(cc3[C@@H](O[C@@H]3O[C@@H]5CO[C@@H](C)O[C@H]5[C@H](O)[C@H]3O)[C@H]3COC(=O)[C@H]23)OCO4)cc(OC)c1O	inactive				
COC(=O)[C@]1(C)CC[C@]2(C)CC[C@]3(C)C4=CC(=O)c5c(cc(O)c(O)c5C(=O)O)[C@]4(C)CC[C@@]3(C)[C@@H]2C1	inactive				
C[C@@]1(C(=O)O)CC[C@]2(C)CC[C@]3(C)C4=CC(=O)c5c(cc(O)c(O)c5C(=O)O)[C@]4(C)CC[C@@]3(C)[C@@H]2C1 [DEMETHYLZEYLASTERONE]	Active				IC50 [5]: 17.6 µM; Activity (Nucleic Acid): Active; Activity [6]: Active; IC50 (MCF7): 12.5 µM; Activity (SF-268): inactive; Activity (NCI-H460): inactive
CC[C@@]1(O)C(=O)OCc2c1cc1n(c2=O)Cc2cc3ccccc3nc2-1 [CAMPTOTHECIN]				>20	Activity (Saccharomyces cerevisiae [7]): 0.6 µg/mL; Activity (Saccharomyces cerevisiae [8]): 110 µg/mL
CC1=C(O)C(=O)C=C2C1=CC=C1[C@@]2(C)CC[C@@]2(C)[C@@H]3C[C@@H](C)C(=O)C[C@]3(C)CC[C@]12C [TINGENONE]		inactive	inactive	325	
COC(=O)[C@]1(C)CC[C@]2(C)CC[C@]3(C)C4=CCc5c(cc(O)c(O)c5C)[C@]4(C)CC[C@@]3(C)[C@@H]2C1	inactive				
COC1=C(N)C(=O)c2nc(-c3nc(C(=O)O)c(C)c(-c4ccc(OC)c(OC)c4O)c3N)ccc2C1=O [STREPTONIGRIN]				<0.4	Activity (Saccharomyces cerevisiae [7]): 0.4 µg/mL
